Data: article PMC6702080 (Nature chemical biology, 2019)
Read-outs that look alike come from different tables or passages of the source.

Tests used:
[1] = biological target: PCBP1–BolA2 complex (Homo sapiens, UniProt Q15365+Q9H3K6); test: Co-immunoprecipitation of PCBP1 with BolA2-Flag from HEK293 cell lysates; conditions: 1 mM DTT as alternative reducing agent instead of 5 mM GSH in IP buffer
[2] = biological target: T1, PCBP1 KH3 domain (WT) (Homo sapiens, UniProt Q15365); test: Fe; type: binding; conditions: for Kd: read-out: KD of Fe(II) for wild-type KH3
Target sequence in this assay (Q15365 279-356 limits assumed): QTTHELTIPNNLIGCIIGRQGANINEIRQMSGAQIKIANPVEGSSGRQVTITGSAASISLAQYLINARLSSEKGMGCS

[3] = biological target: PCBP1 KH3 domain C293S variant; test: Fe; type: binding, human; conditions: read-out: KD of Fe(II) for C293S KH3
Method in brief: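 Fe(II) binding followed as the fall in apo-indicator absorbance (366 nm, shifting toward 325 nm on metal binding). KD from competition; means ± SD, n = 4 independent experiments.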

[4] = biological target: T2, PCBP1 KH3 domain (Homo sapiens, UniProt Q15365); conditions: 10 μM Fe(II) versus no iron
T2 sequence (Q15365 279-356 limits assumed): as above

[5] = biological target: T2, PCBP1 KH3 domain; conditions: 100 μM 35S-GSH
[6] = biological target: T1, PCBP1 KH3 domain (WT); conditions: wild-type KH3, 100 μM 35S-GSH, +/- 100 μM FeSO4
Target sequence in this assay (Q15365 287-356 limits assumed): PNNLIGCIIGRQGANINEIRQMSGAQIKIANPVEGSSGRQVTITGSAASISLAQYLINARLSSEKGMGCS

[7] = biological target: T2, PCBP1 KH3 domain; test: biochemical; conditions: 200 nM labeled KH3
[8] = biological target: BolA2–KH3 complex (Homo sapiens, UniProt Q15365); test: biochemical
Chain of BolA2–KH3 complex (Q15365 279-356): as the sequence (Q15365 279-356 limits assumed) above
Chain of BolA2–KH3 complex (Q9H3K6 whole entry partner): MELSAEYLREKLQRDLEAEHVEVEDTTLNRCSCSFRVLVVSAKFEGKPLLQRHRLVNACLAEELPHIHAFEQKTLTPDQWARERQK

[9] = cited from earlier work

Chain of PCBP1–BolA2 complex (Q15365 whole entry, the tested form may be a part): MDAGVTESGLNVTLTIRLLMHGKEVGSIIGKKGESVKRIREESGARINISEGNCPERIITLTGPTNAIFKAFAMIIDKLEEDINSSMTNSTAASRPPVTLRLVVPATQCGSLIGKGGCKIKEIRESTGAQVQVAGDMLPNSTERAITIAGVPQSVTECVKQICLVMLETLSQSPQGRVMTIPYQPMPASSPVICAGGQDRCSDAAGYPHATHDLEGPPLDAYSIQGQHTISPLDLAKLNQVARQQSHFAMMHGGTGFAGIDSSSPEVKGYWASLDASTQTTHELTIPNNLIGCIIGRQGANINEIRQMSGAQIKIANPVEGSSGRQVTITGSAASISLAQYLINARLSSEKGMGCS
Chain of PCBP1–BolA2 complex (Q9H3K6 whole entry, the tested form may be a part): as the sequence (Q9H3K6 whole entry partner) above

In the case of `O[C@@H](CS)[C@@H](O)CS` (racemic) [dithiothreitol], the “stabilization of PCBP1–BolA2 complexes” value [1] is reported as “did not result in stabilization”.
With `O=S(=O)([O-])[O-].[Fe+2]` [Fe(II), FeSO4] the “fold increase of affinity of KH3 for Fe(II) by GSH” value ([2]; 5 mM GSH versus no GSH) was ~ 5 fold, the Kd ([2]; 0 mM GSH (absence of glutathione)) was 4200 ± 700 nM and the Kd ([2]; 5 mM GSH) was 800 ± 100 nM. The Kd ([3]; 0 mM GSH) was 16.4 ± 2.7 µM and the Kd ([3]; 5 mM GSH) was 9.4 ± 1.3 µM.
With `N[C@@H](CCC(=O)N[C@@H](CS)C(=O)NCC(=O)O)C(=O)O` [GSH, glutathione] the “fold higher affinity of GSH for KH3 with iron” value [4] was ~5 fold, the “GSH binding of wild-type KH3 relative to control IPs” value [5] was 5 fold and the “increase of GSH binding in the presence of Fe(II)” value [6] was 2 fold. The Kd ([7]; KD of GSH for KH3, buffer containing 10 μM Fe(II) (FeSO4)) was 80 ± 10 µM, the Kd ([7]; apparent KD of GSH for KH3, buffers without iron) was 390 ± 50 µM and the Kd [8] was 86 ± 25 µM.
For `[Mn+2]` [manganese], the “fold lower affinity for GSH than Fe(II)” value [9] is listed as > 100 fold.
